KCNK9 inh: human KCNK9 channel inhibition; HEK293 KCNK9, FluxOR thallium flux fluorescence; hits give low values; Q9NPC2; hit rate 1.2% among 310,000; B-score at 10 µM;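 active means ratio B-score over 3 SD below the library mean, with starting fluorescence within 5 SD of its mean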;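 further: negative B-score means less thallium flux so channel inhibition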
KCNQ1 pot: potentiates or activates the human KCNQ1 potassium channel | CHO-K1 KCNQ1, thallium flux FluxOR fluorescence; hits give high values | B-score at 10 µM | hit rate 0.35% among 310,000 | AID 2648;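 active means fluorescence ratio B-score, a plate-corrected score, at least three library SD, with initial intensity B-score within 5 SD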
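Assay system: CHO-K1 cells stably expressing KCNQ1. Medium: assay buffer for compound exposure, DMSO matched across wells. Timing: 37 °C overnight plating, 90-min dark dye load, 20-min compound pretreatment. Signal: kinetic FluxOR fluorescence, 10 s baseline plus 110 s post-stimulus.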
KCNQ1 block: human KCNQ1 channel inhibition; P51787; hit rate 1.3% among 310,000; B-score at 10 µM; CHO-K1 KCNQ1, FluxOR thallium flux fluorescence; hits give high values;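 active means compounds whose thallium flux B-score, printed positive for inhibition, exceeds three library SD while starting fluorescence stays within three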;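 further: channel opened by potassium depolarization with thallium stimulus after 20 min compound exposure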
Kir21 inh: blocks the mouse Kir2.1 inward-rectifier potassium channel; P35561; hit rate 0.85% among 310,000; B-score at 10 µM; AID 1672; HEK293-Kir2.1, FluxOR thallium flux fluorescence; hits give low values;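 active means fluorescence ratio B-score at or below minus 3 SD of library scores, with starting-brightness B-score within 2 SD, cut at about -4.2 in these data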;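 further: channel flux triggered by added potassium and thallium sulfate stimulus; B-score of peak minus minimum fluorescence over baseline after thallium stimulus; more negative B-score means stronger Kir2.1 block with less thallium influx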
KCNK3 inh: human KCNK3 channel inhibition, primary screen. O14649. CHO-KCNK3 thallium flux, FluxOR fluorescence; hits give low values. B-score at 10 µM. hit rate 0.84% among 340,000. AID 602410;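 active means B-score under library mean minus 4 SD, starting fluorescence ratio at most library mean plus 5 SD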;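 further: more negative B-score means stronger inhibition of thallium flux through KCNK3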
hERG protect: hERG (human) protection from proarrhythmic block; Q12809; CHO-hERG, FluxOR thallium flux, dofetilide IC70 present; activation (rescue from dofetilide block), less the hit threshold, % at 10 µM; hit rate 0.51% among 310,000; AID 1511;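 active means activation above the mean of controls blocked by dofetilide plus 5 SD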;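 further: thallium influx through hERG after potassium depolarization seen as dye fluorescence rise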
Target sequence (Q12809 whole entry, looked up): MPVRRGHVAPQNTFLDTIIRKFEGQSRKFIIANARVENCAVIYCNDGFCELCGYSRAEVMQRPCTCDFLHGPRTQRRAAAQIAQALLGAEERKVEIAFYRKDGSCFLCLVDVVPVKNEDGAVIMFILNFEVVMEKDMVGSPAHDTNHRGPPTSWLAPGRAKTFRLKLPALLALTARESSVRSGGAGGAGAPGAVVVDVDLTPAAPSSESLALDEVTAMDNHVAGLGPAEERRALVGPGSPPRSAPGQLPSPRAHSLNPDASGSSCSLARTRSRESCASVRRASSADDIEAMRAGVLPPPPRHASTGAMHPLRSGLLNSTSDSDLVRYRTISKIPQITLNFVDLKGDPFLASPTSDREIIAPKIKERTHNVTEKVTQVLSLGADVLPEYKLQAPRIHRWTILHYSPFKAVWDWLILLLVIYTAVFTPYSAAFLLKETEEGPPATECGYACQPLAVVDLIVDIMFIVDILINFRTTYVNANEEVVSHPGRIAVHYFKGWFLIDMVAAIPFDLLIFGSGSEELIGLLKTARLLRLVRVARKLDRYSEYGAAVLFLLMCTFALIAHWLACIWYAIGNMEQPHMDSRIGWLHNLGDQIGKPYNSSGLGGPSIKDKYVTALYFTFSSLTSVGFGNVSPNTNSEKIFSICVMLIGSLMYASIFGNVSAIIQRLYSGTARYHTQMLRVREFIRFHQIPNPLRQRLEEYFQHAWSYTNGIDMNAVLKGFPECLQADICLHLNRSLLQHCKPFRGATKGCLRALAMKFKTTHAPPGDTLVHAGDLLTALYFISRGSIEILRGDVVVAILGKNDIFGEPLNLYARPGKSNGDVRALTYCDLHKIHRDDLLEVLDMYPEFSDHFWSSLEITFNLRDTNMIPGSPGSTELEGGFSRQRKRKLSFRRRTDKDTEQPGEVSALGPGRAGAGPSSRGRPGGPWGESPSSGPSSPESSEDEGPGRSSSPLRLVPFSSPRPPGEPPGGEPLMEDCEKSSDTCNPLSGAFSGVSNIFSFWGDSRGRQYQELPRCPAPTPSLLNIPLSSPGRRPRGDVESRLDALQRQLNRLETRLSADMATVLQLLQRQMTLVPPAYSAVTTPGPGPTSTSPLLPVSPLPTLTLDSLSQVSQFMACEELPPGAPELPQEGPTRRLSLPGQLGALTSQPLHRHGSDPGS
KCNK9 inh conf: confirmation of human KCNK9 potassium channel inhibitors; inhibition, % at 10 µM; HEK293 KCNK9 cells, FluxOR thallium flux fluorescence; AID 492992; hit rate 43% among 4,900; shares compounds with KCNK9 inh;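 active means thallium signal inhibited by more than 5 SD of the compound-free buffer control wells, on both duplicate plates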
Kir21 sel: tests whether KCNK9 modulators also affect mouse Kir2.1; Kir2.1 cells, FluxOR thallium flux fluorescence; hit rate 4% among 4,900; inhibition, % at 10 µM; shares compounds with KCNK9 inh; AID 492993;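 active means thallium signal drop more than 5 SD beyond the mean of the no-compound control wells, seen in both duplicate plates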;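 further: signal is fluorescence rise after thallium addition divided by baseline fluorescence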
KCNK9 uninduced: non-induced cell nonspecific activity of KCNK9 modulators; non-induced KCNK9-HEK293, FluxOR thallium flux; inhibition, % at 10 µM; hit rate 40% among 4,900; shares compounds with KCNK9 inh;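 active means thallium signal drop beyond 5 SD of the untreated control mean, on both duplicate plates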
Of the large screens only hits and unclear results are named; the others gave an inactive call (follow-up assays come after a bar, where shown). Only some compounds are listed: those with a hit (about 3.7% of all), similar ones and a draw of the others.

CC(C1CC2CCC1C2)n1c(-c2cccs2)n[nH]c1=S (stereo not given)	KCNK9 inh -11.4 | KCNK9 inh conf 53.5% | Kir21 sel inactive | KCNK9 uninduced inactive
COc1cccc(C(=O)N2c3ccccc3Sc3ccccc32)c1	KCNK9 inh -11 | KCNK9 inh conf 58% | Kir21 sel inactive | KCNK9 uninduced 48%
Cc1ccc(Cl)cc1N1CCN(CC(=O)NC2CCCc3ccccc32)CC1 (stereo not given)	none | KCNK9 inh conf inactive | Kir21 sel inactive | KCNK9 uninduced inactive
CCc1nnc(NS(=O)(=O)c2ccc(NCc3cc(Cl)cc(Cl)c3O)cc2)s1	none | KCNK9 inh conf inactive | Kir21 sel inactive | KCNK9 uninduced inactive
CCN(CC)c1nc(C)nc2c1cnn2CCc1ccccc1	none | KCNK9 inh conf inactive | Kir21 sel inactive | KCNK9 uninduced inactive
CC(C)OC(=O)c1c(NS(=O)(=O)c2ccccc2)sc2c1CCCC2	KCNQ1 pot 31, hERG protect 18 | KCNK9 inh conf inactive | Kir21 sel inactive | KCNK9 uninduced inactive
O=c1cc(C(F)(F)F)nc(SCc2cccnc2)[nH]1	none
CCOc1ccc(NC(=O)c2cn(-c3ccc(OCC)cc3)c(=O)c3cc(OC)c(OC)cc23)cc1	none
O=C(CN1CCC(Cc2ccccc2)CC1)NC(=O)NC1CCCCC1	none | KCNK9 inh conf inactive | Kir21 sel inactive | KCNK9 uninduced inactive
Clc1ccc(CN2CCN(c3ncnc4scc(-c5cccs5)c34)CC2)cc1	KCNK9 inh -13, KCNQ1 block 7 | KCNK9 inh conf 34.5% | Kir21 sel inactive | KCNK9 uninduced inactive
Cc1ccc(NC2CCCN(C(=O)c3cccc(-c4ncc[nH]4)c3)C2)cc1C (stereo not given)	none
Cc1ccc(CN2CCCN(Cc3c(C)cc(C)cc3C)S2(=O)=O)cc1	none | KCNK9 inh conf inactive | Kir21 sel inactive | KCNK9 uninduced inactive
CC(Oc1ccc(F)cc1)C(=O)Nc1cccc(-c2nn[nH]n2)c1 (stereo not given)	none
CCOC(=O)c1cc(-c2ccc(/C=C3/C(=O)N(c4ccc(C(=O)O)cc4)N=C3C)o2)ccc1Cl	none | KCNK9 inh conf inactive | Kir21 sel inactive | KCNK9 uninduced inactive
Cc1ccccc1N1CCN(CCCN2C(=O)CC(=C(c3ccccc3)c3ccccc3)C2=O)CC1	none | KCNK9 inh conf inactive | Kir21 sel inactive | KCNK9 uninduced inactive
CCOC(=O)C1C(=O)C=C(/C=C/c2ccc(N(C)C)cc2)CC1c1ccccc1 (stereo not given)	KCNK9 inh -8.21, KCNQ1 block 8 | KCNK9 inh conf 46.5% | Kir21 sel 37.5% | KCNK9 uninduced 64.5%
CN(Cc1ccc2ccccc2c1)C(=O)c1ccc(C(F)(F)F)cc1	none | KCNK9 inh conf inactive | Kir21 sel inactive | KCNK9 uninduced 38%
COCCN(Cc1cc2cc(C)cc(C)c2nc1Cl)C(=O)Nc1ccccc1	none
C/C(N)=C(/C#N)C(=O)CSc1nnc(-c2ccccc2)n1C	none
CCCCCCCCNC(=O)/C(C#N)=C/c1ccc(SC)cc1	none | KCNK9 inh conf inactive | Kir21 sel inactive | KCNK9 uninduced inactive
O=C(COc1ccc(Br)cc1)N1CCc2ccccc2C1	none
CCO/C=N/Nc1nc(C(F)(F)F)nc2c1cnn2Cc1ccccc1	none
O=S1(=O)[C@H]2C[C@@H]3C=C[C@@]2(CN1Cc1cccc(F)c1)O3	none
CC(O)CNc1nc2sc3c(c2c(=O)n1CCc1ccccc1)CCCCC3 (stereo not given)	none | KCNK9 inh conf inactive | Kir21 sel inactive | KCNK9 uninduced inactive
S=C(NCc1ccccc1)NCc1cccc(Cl)c1	none
CC(Sc1cccc[n+]1[O-])C(=O)Nc1cccc([N+](=O)[O-])c1 (stereo not given)	none
O=C(NNC(=S)Nc1ccc(Cl)c(Cl)c1)c1ccccn1	none | KCNK9 inh conf inactive | Kir21 sel inactive | KCNK9 uninduced inactive
CN1CCN(C(=O)CCCN2C(=O)/C(=C/c3cccc(Br)c3)SC2=S)CC1	none | KCNK9 inh conf inactive | Kir21 sel inactive | KCNK9 uninduced inactive
CC1CCN(C(=S)c2cn(Cc3ccc(F)cc3)c3ccccc23)CC1	KCNK9 inh -11 | KCNK9 inh conf 44% | Kir21 sel inactive | KCNK9 uninduced 38%
COc1ccc(Nc2sc(C(=O)c3ccc(Cl)cc3)c(N)c2C(=O)Nc2ccccc2OC)cc1	none
